Source: ChEMBL document CHEMBL2176998, “Regulation of the Escherichia coli AtoSC two component system by synthetic biologically active 5;7;8-trimethyl-1;4-benzoxazine analogues” (Bioorg Med Chem, 2011)
The source made the active and inactive calls. No cut-off for these calls is given here.

How the values were obtained:
[1] = Induction of purified His6-tagged cytosolic AtoS autophosphorylation preincubated at 1 mM for 15 mins before […] addition after 30 mins by autoradiography
How it was run: (§1)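 Purified His6-tagged cytoAtoS (7 µM) was preincubated 15 min at room temperature with compound at 1 mM final in 50 mM Tris-HCl pH 7.6, 10 mM MgCl2, 100 mM KCl, 1 mM DTT, 10 mM NaF. Reactions were stopped with SDS loading buffer, resolved on 12% SDS–PAGE and autoradiographed.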

[2] = system: Escherichia coli; test: Increase in AtoC protein level in Escherichia coli K-12 BW25113 grown to OD600 0.5 to 0.6 at 1 to 2.5 mM by immunoblot method; format: functional, organism-based
How it was run: (§2)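 BW25113 carrying pUC-Az (atoS, atoC) grown in supplemented M9 with compound at 1.0 or 2.5 mM, added at the start of growth. Cultures were harvested at OD600 0.5–0.6. Whole-cell extracts in SDS loading buffer (15 µL) were boiled and run on SDS–PAGE, then immunoblotted with affinity-purified rabbit polyclonal anti-AtoC or anti-AtoS. BW28878, lacking AtoS/AtoC, was the negative control.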

[3] = system: Escherichia coli; test: Induction of atoC transcription in Escherichia coli K-12 BW25113 at 1 mM by beta-galactosidase reporter assay; format: functional, organism-based
How it was run: (§3)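 BW25113 carrying pCPG6 (atoC-lacZ) grown at 37 °C with vigorous shaking in supplemented M9 minimal medium with ampicillin 100 µg/mL. Overnight cultures were diluted 1:15 into medium containing compound at 1 mM, or at 0, 0.25, 0.5, 1.0, 2.5 and 5 mM. Cells were grown to OD600 0.4–0.7, then harvested, washed twice in M9, and assayed for β-galactosidase. The pMLB1034 vector strain served as negative control. Two independent experiments, two clones each.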

[4] = Induction of purified His6-tagged cytosolic AtoS kinase activity preincubated at 1 mM for 15 mins before […] addition after 30 mins by autoradiography; how it was run: as §1
[5] = system: Nucleic Acid; test: Activation of atoC promoter in Escherichia coli K-12 BW25113 by beta-galactosidase reporter assay; format: nucleic-acid assay; how it was run: as §3
[6] = Stimulation of recombinant purified His6-tagged cytosolic AtoS oligomers assessed as reduction in dimeric form at 1 mM using glutaraldehyde by SDS-PAGE analysis
How it was run: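 It was then cross-linked 30 min at 25 °C with 0.1% glutaraldehyde. The reaction was stopped with 2× SDS loading buffer and boiling, run on 8.5% SDS–PAGE and immunoblotted with anti-His (1:500).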

[7] = system: Escherichia coli; test: Increase in DnaK protein level in Escherichia coli K-12 BW25113 by Western blot method; format: functional, organism-based
[8] = system: Escherichia coli; test: Reduction in AtoS protein level in Escherichia coli K-12 BW25113 at 1 to 5 mM by immunoblot method; format: functional, organism-based
How it was run: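 BW25113/pUC-Az grown in supplemented M9 with various compound concentrations. Half of each dose was added at OD600 0.2 and half at 0.4, and growth continued to OD600 0.9. Total extracts (15 µL) were run on 10% SDS–PAGE and immunostained with anti-AtoC (1:500) or anti-AtoS (1:1000). BW28878 was the negative control.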

[9] = system: Nucleic Acid; test: Activation of atoDAEB promoter activity in Escherichia coli K-12 BW25113 harboring plasmid containing atoA-lacz by beta-galactosidase reporter assay in presence of 2.5 mM acetoacetate
[10] = system: Nucleic Acid; test: Effect on atoS promoter activity in Escherichia coli K-12 BW25113 at 1 to 2.5 mM by beta-galactosidase reporter assay; format: nucleic-acid assay
How it was run: (§4)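 BW25113 carrying pCPG4 (atoS-lacZ) or pCPG5 (atoA-lacZ), in supplemented M9 at 37 °C. Overnight cultures were diluted 1:15 into medium with compound at 1.0 or 2.5 mM and grown to OD600 0.4–0.7. Cells were harvested, washed twice in M9 and assayed for β-galactosidase. The pMLB1034 strain served as negative control.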

[11] = system: Escherichia coli; test: Repression of atoDAEB transcription in Escherichia coli K-12 BW25113 at 1 mM by beta-galactosidase reporter assay; format: functional, organism-based
How it was run: (§5)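 BW25113 carrying pCPG5 (atoA-lacZ, atoDAEB promoter) grown at 37 °C in supplemented M9 minimal medium with 1 mM compound. Overnight cultures were diluted 1:15 and grown to OD600 0.4–0.7. Cells were washed twice in M9, then β-galactosidase activity was read. Plasmid pMLB1034 served as negative control.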

[12] = system: Escherichia coli; test: Effect on HSP60 protein level in Escherichia coli K-12 BW25113 harboring plasmid containing atoC-lacZ at 0.25 to 5 mM by Western blot method; format: functional, organism-based
[13] = system: Nucleic Acid; test: Effect on atoDAEB promoter activity in Escherichia coli K-12 BW25113 at 1 to 2.5 mM by beta-galactosidase reporter assay; format: nucleic-acid assay; how it was run: as §4
[14] = system: Escherichia coli; test: Reduction in AtoC protein level in Escherichia coli K-12 BW25113 harboring pUC-Az plasmid at 5 mM by immunoblot method
[15] = system: Escherichia coli; test: Induction of atoC transcription in Escherichia coli K-12 BW25113 by beta-galactosidase reporter assay; format: functional, organism-based; how it was run: as §3
[16] = system: Escherichia coli; test: Effect on AtoS protein level in Escherichia coli K-12 BW25113 grown to OD600 0.5 to 0.6 at 1 mM by immunoblot method; format: functional, organism-based; how it was run: as §2
[17] = system: Escherichia coli; test: Reduction in AtoS protein level in Escherichia coli K-12 BW25113 grown to OD600 0.5 to 0.6 at 2.5 mM by immunoblot method; format: functional, organism-based; how it was run: as §2
[18] = system: Nucleic Acid; test: Activation of atoDAEB promoter activity in Escherichia coli K-12 BW25113 harboring plasmid containing atoA-lacz at 0.1 to 2.5 mM by beta-galactosidase reporter assay in presence of 2.5 mM acetoacetate; format: nucleic-acid assay
How it was run: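 BW25113/pCPG5 (atoA-lacZ) grown in modified M9 mineral medium with no acetoacetate or with 2.5 or 10 mM acetoacetate. Compound was added at 0.1, 0.5, 1.0 or 2.5 mM after 1:15 dilution of overnight cultures. Cells were grown to OD600 0.4–0.7, washed twice in M9 and assayed for β-galactosidase.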

[19] = system: Escherichia coli; test: Induction of atoDAEB transcription in Escherichia coli K-12 BW25113 at 1 mM by beta-galactosidase reporter assay; format: functional, organism-based; how it was run: as §5
[20] = system: Escherichia coli; test: Repression of atoC transcription in Escherichia coli K-12 BW25113 at 1 mM by beta-galactosidase reporter assay; format: functional, organism-based; how it was run: as §3

Row | Structure (SMILES) | Activity [1] | Activity [3] | Activity [11] | Activity [19] | also measured
1 | Cc1cc(C)c2c(c1C)OCCN2 | Active | Active | Active |  | Activity [2]: Active; Activity [4]: Active; Activity [5]: Dose-dependent effect; Activity [6]: Active; Activity [7]: Dose-dependent effect; Activity [8]: Active; Activity [9]: Active; Activity [10]: inactive; Activity [12]: inactive; Activity [13]: inactive; Activity [14]: Active; Activity [15]: Dose-dependent effect; Activity [16]: inactive; Activity [17]: Active; Activity [18]: Active
2 | Cc1c(C)c2c(c(C)c1Br)NCCO2 | inactive | inactive | Active | inactive | 
3 | COc1ccc(C2COc3c(C)c(C)cc(C)c3N2)cc1 (stereo unspecified) | inactive |  |  | Active | Activity [20]: Active
4 | Cc1c(C)c2c(c(C)c1Cl)NCCO2 | inactive |  | Active |  | Activity [20]: Active
5 | COc1ccc(-c2c(C)c(C)c3c(c2C)NCCO3)cc1 |  | Active |  | inactive | 
6 | COc1ccc(C2CNc3c(C)cc(C)c(C)c3O2)cc1 (stereo unspecified) | inactive | Active |  | Active | 
7 | Cc1c(C)c2c(c(C)c1Cl)NCC(c1ccccc1)O2 (stereo unspecified) | inactive | Active |  | Active | 
